Data set [1] deals with T1, Amine oxidase [flavin-containing] B (Rattus norvegicus, UniProt P19643).
T1 sequence (P19643 whole entry): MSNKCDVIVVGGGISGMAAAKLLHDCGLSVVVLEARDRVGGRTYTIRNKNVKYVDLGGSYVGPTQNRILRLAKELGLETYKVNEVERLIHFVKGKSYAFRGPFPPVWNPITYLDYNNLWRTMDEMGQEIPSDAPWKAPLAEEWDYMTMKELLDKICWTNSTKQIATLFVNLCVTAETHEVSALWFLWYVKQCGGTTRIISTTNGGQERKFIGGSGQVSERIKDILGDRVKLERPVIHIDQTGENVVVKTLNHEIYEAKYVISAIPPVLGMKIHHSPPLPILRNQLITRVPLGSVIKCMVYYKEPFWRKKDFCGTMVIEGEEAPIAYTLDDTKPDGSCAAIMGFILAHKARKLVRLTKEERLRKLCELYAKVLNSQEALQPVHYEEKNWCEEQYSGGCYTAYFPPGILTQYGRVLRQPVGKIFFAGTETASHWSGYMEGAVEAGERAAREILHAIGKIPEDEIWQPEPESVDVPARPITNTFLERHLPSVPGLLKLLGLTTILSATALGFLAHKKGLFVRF
Briefly: Inhibition of MAO-B in Sprague-Dawley rat brain mitochondrial suspension using kynuramine as substrate at 20 uM incubated for 5 mins prior to substrate addition measured for 5 mins by spectrophotometry. The procedure, abridged: (§1)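 Crude brain mitochondria from male Sprague-Dawley rats (200–250 g), used at 1 mg/mL. Isoforms separated with clorgyline or (−)-L-deprenyl, both irreversible at 250 nM. 5 min preincubation with compound, final DMSO 5% (v/v). Kynuramine then added at 60 μM (KM), and 4-hydroxyquinoline formation was followed at 314 nm for 5 min. IC50 by nonlinear regression of inhibition vs −log concentration, or % inhibition at 10 or 20 μM. Mean of 2–3 independent experiments.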

Data set [2] addresses T2, Amine oxidase [flavin-containing] A (Rattus norvegicus, UniProt P21396).
T2 sequence (P21396 whole entry): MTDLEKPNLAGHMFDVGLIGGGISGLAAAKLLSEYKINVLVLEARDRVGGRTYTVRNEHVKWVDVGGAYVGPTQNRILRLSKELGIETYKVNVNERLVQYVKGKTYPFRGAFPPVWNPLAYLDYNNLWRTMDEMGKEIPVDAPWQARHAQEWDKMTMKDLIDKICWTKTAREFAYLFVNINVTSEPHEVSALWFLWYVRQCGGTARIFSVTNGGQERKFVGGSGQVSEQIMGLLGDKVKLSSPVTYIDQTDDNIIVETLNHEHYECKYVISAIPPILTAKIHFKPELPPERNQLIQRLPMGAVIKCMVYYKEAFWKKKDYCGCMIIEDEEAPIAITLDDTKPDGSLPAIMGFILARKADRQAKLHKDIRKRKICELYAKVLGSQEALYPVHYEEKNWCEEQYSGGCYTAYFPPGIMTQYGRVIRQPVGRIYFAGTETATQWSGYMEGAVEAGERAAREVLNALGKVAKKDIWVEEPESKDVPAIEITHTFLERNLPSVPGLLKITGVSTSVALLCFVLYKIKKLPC
As to the kind of experiment: Inhibition of MAO-A in Sprague-Dawley rat brain mitochondrial suspension using kynuramine as substrate incubated for 5 mins prior to substrate addition measured for 5 mins by spectrophotometry.

In data set [3] the target is T1, Amine oxidase [flavin-containing] B. As to the kind of experiment: Inhibition of MAO-B in Sprague-Dawley rat brain mitochondrial suspension using kynuramine as substrate at 10 uM incubated for 5 mins prior to substrate addition measured for 5 mins by spectrophotometry. In short, it runs like this:
as §1

In data set [4] the target is T2, Amine oxidase [flavin-containing] A. As to the kind of experiment: Inhibition of MAO-A in Sprague-Dawley rat brain mitochondrial suspension using kynuramine as substrate at 10 uM incubated for 5 mins prior to substrate addition measured for 5 mins by spectrophotometry. In short, it runs like this:
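Male Sprague-Dawley rat brain (200–250 g) crude mitochondrial fraction, 1 mg/mL, stored at −40 °C in isotonic phosphate/KCl buffer pH 7.4. Selective irreversible inhibitors clorgyline and (−)-L-deprenyl (250 nM each) used to separate isoform activities. Test compound preincubated 5 min, final DMSO 5% (v/v). Kynuramine 90 μM (KM) added, 4-hydroxyquinoline formation read at 314 nm for 5 min. […] Mean of 2–3 independent experiments.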

Data set [5] concerns the target T1, Amine oxidase [flavin-containing] B. Briefly: Inhibition of MAO-B in Sprague-Dawley rat brain mitochondrial suspension using kynuramine as substrate incubated for 5 mins prior to substrate addition measured for 5 mins by spectrophotometry. The procedure, abridged: as §1
Data set [6] has as its target T2, Amine oxidase [flavin-containing] A. As to the kind of experiment: Ratio of moclobemide IC50 to compound IC50 for Sprague-Dawley rat brain MAO-A.

Take `CNC(=O)/C=C1/COc2cc(OS(=O)(=O)c3ccc(C#N)cc3)ccc21`: in data set [1], 20 µM produced 10% inhibition. In addition, in data set [2], half-maximal inhibition (IC50) required 45 nM.

On to `CNC(=O)/C=C1/COc2c1ccc(OS(=O)(=O)c1ccc(C#N)cc1)c2C`, for which the inhibition – broadly, how much of the control response was suppressed – at 10 µM in data set [3] stood at 6%. Moreover, it took 15 nM to reach half-maximal inhibition in data set [2] (IC50).

In turn, `CNC(=O)/C=C1/COc2cc(OS(=O)(=O)c3ccc([N+](=O)[O-])cc3)ccc21` registered an inhibition at 10 µM in data set [3] of 13%. Also, the half-maximal inhibitory concentration (IC50) (usually the point on the concentration scale where inhibition reaches its midpoint) in data set [2] worked out at 37 nM.

Take `CNC(=O)c1cc(=O)oc2cc(OS(=O)(=O)c3cccc(Cl)c3)ccc12`: the inhibition at 10 µM in data set [4] was 8%; in data set [3], 9%.

In data set [1], `CNC(=O)/C=C1/COc2cc(OS(=O)(=O)c3cccc(F)c3)ccc21` came in with an inhibition at 20 µM of 6%. Inhibition in data set [2] was half-maximal at 41 nM (IC50).

Regarding `CNC(=O)/C=C1/COc2cc(OS(=O)(=O)c3ccc(OC)cc3)ccc21`, in data set [3], the inhibition at 10 µM was 0%. In data set [2], this compound gave a half-inhibitory concentration (IC50) of 11 nM.

Consider `CNC(=O)/C=C1/COc2c1ccc(OS(=O)(=O)c1cccc(Cl)c1)c2C`, for which, in data set [3], the inhibition at 10 µM was determined as 2%. In addition, half-maximal inhibition in data set [2] (IC50) required 24 nM.

`CNC(=O)Cc1cc(=O)oc2cc(OS(=O)(=O)c3cccc(Cl)c3)ccc12`: the IC50 in data set [5] amounted to 8300 nM; in data set [2] it was 111 nM.

`CNC(=O)/C=C1/COc2c1ccc(OS(=O)(=O)c1ccc(OC)cc1)c2C`: the inhibition at 10 µM in data set [3] came out at 0%. Besides, in data set [6], the “Ratio IC50” value came out at 1000. Moreover, in data set [2], the IC50 was 7 nM.

In the case of `CNCc1cc(=O)oc2cc(OS(=O)(=O)c3cccc(Cl)c3)ccc12`, the IC50 in data set [5] came to 1700 nM; in data set [2], 5300 nM.

On to `CCNC(=O)Cc1coc2cc(OS(=O)(=O)c3cccc(Cl)c3)ccc12`, for which the inhibition at 10 µM came out at 31% in data set [4] and 0% in data set [3].

In data set [3], `O=C(NCCN1CCOCC1)c1ccc(Cl)cc1` [MOCLOBEMIDE] displayed an inhibition at 10 µM of 0%.

In the case of `CNC(=O)Cc1coc2cc(OS(=O)(=O)c3cccc(Cl)c3)ccc12`, in data set [3], at 10 µM the inhibition was 4%. In data set [2], this compound showed an IC50 of 409 nM.

In the case of `CNC(=O)Cc1coc2cc(OCc3cccc(Cl)c3)ccc12`, the values for the half-maximal inhibitory concentration (IC50) in data set [5] and in data set [2] were 284 nM and 3100 nM, respectively.

Take `CNC(=O)/C=C1/COc2cc(OS(=O)(=O)CCC(F)(F)F)ccc21`: at 10 µM the inhibition in data set [3] was 17%. The same compound came in with a 50% inhibitory concentration (IC50) in data set [2] of 9.1 nM.

`CC(C)NC(=O)/C=C1/COc2cc(OS(=O)(=O)c3cccc(Cl)c3)ccc21`: the results for the inhibition at 10 µM in data set [4] and in data set [3] were 14% and 1%, respectively.

The compound `CNC(=O)/C=C1/COc2cc(OS(=O)(=O)c3ccc(C(C)=O)cc3)ccc21` displayed an inhibition at 10 µM in data set [3] of 0%. In addition, it took 29 nM to reach half-maximal inhibition in data set [2] (IC50).

The compound `CNC(=O)/C=C1/COc2cc(OS(=O)(=O)c3cccc(C#N)c3)ccc21` returned an inhibition at 10 µM in data set [3] of 0%. The IC50 in data set [2] worked out at 19 nM.

Compound `CNC(=O)/C=C1/COc2cc(OS(=O)(=O)c3ccc(Cl)s3)ccc21` registered an inhibition at 10 µM in data set [3] of 6%. This compound yielded a half-inhibitory concentration (IC50) in data set [2] of 16 nM.

Compound `CNC(=O)/C=C1/COc2cc(OS(=O)(=O)c3cccc(Cl)c3)ccc21` gave an inhibition at 10 µM in data set [3] of 0%. The same compound returned a half-maximal inhibitory concentration (IC50) in data set [2] of 41 nM.

`CNC(=O)/C=C1/COc2c1ccc(OS(=O)(=O)CCC(F)(F)F)c2C`: in data set [3], the inhibition at 10 µM was determined as 5%. In data set [2], this compound had an IC50 of 11 nM.

Regarding `CNC(=O)/C=C1/COc2cc(OS(=O)(=O)c3ccccc3)ccc21`, the inhibition at 10 µM in data set [3] worked out at 0%. Half-maximal inhibition in data set [2] (IC50) was put at 34 nM.

For `CNC(=O)/C=C1/COc2cc(OCc3cccc(Cl)c3)ccc21`, the IC50 is 36 nM in data set [5] and 427 nM in data set [2].

`CNC(=O)/C=C1/COc2cc(OS(=O)(=O)c3ccc(Cl)cc3)ccc21` returned an inhibition at 10 µM in data set [3] of 6%. For the same compound, in data set [2], half-maximal inhibition (IC50) was put at 12 nM.

Compound `CNC(=O)/C=C1/COc2c1ccc(OS(=O)(=O)c1ccccc1)c2C` gave an inhibition at 10 µM in data set [3] of 5%. Also, in data set [2], 9.8 nM corresponded to half-maximal inhibition (IC50).

As to `O=C1COc2cc(OS(=O)(=O)c3cccc(Cl)c3)ccc21`, the inhibition at 10 µM is 17% in data set [4] and 0% in data set [3].

On to `CNC(=O)/C=C1/COc2cc(OS(=O)(=O)c3ccc(S(C)(=O)=O)cc3)ccc21`, for which testing at 10 µM in data set [3] gave an inhibition of 0%. In addition, in data set [2], the IC50 was determined as 19 nM.

With `NCc1cc(=O)oc2cc(OS(=O)(=O)c3cccc(Cl)c3)ccc12`, the half-maximal inhibitory concentration (IC50) is 3300 nM in data set [5] and 997 nM in data set [2].

In data set [3], `CCNC(=O)/C=C1/COc2cc(OS(=O)(=O)c3cccc(Cl)c3)ccc21` showed an inhibition at 10 µM of 0%. The compound further registered an IC50 in data set [2] of 4200 nM.

Source of the values: ChEMBL document CHEMBL2321669, “Discovery, biological evaluation, and structure-activity and -selectivity relationships of 6'-substituted (E)-2-(benzofuran-3(2H)-ylidene)-N-methylacetamides, a novel class of potent and selective monoamine oxidase inhibitors” (J Med Chem, 2013).
